# Rows were chosen to be rich in hits. Some 3.1% of all compounds tested hit in one or more screens of this group.
# Hsp70 act – transcriptional activators of Hsp70; 200,000 compounds, 0.04% hits; HeLa Hsp70 promoter luciferase reporter, luminescence; scaled: vehicle 0, proteasome-inhibitor control 100%; activation, % at 10 µM;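 active = activation above the mean across all tested compounds plus 3 SD, cutoff set per campaign, cut at about 5.5% in these data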;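 note: 100% = MG132 at 30 µM as the positive control and 0% = DMSO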
# HSF1 activator – increases HSF-1 driven luciferase reporter signal; NIH3T3-HGL HSF-1 luciferase reporter, MG132, 8 h; 100% = twice DMSO control signal; activation, % at 9 µM; 300,000 compounds, 1.7% hits;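 active = mean replicate activation of at least 50% with a set share of replicates each reaching 50%; inconclusive = only one of those two conditions met; inactive = mean below 50% and too few replicates reaching it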;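 note: 0% = median of the neutral control wells and 100% = twice that signal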
# HKDC1 inh – blocks human hexokinase HKDC1 activity | inhibition, % at 20 µM | Q2TB90 | recombinant HKDC1, G6PDH/diaphorase resazurin coupled fluorescence | 340,000 compounds, 0.16% hits;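 active = inhibition above about 35% when tested at 20 µM, limit read from the data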;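 note: plate controls were DMSO wells with enzyme for no effect and DMSO wells lacking enzyme for full effect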
#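 Material: recombinant HKDC1 hexokinase; Amount: HKDC1 at 5 µg/mL; Medium: Tris pH 8.0 buffer with MgCl2, Tween-20, BSA, BME; Schedule: 90 min reaction incubation at room temperature, dark; Technique: coupled resazurin fluorescence, excitation 525 nm, emission 613 nm.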
# HSP90 refold inh – blocks HSP90-mediated luciferase refolding in reticulocyte lysate. Rabbit reticulocyte lysate, luciferase refolding luminescence, 3 h. inhibition, % at 5.6 µM. 290,000 compounds, 0.91% hits. AID 1789;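 active = inhibition above the screen-wide mean plus 3 SD, computed separately per campaign, cut at about 16% in these data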;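 note: 0% = DMSO wells and 100% = 60 µM geldanamycin wells; inhibitors lower the luminescence because luciferase stays unfolded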
# Tb hexokinase – blocks Trypanosoma brucei hexokinase 1 activity | inhibition, % at 10 µM | 220,000 compounds, 0.11% hits | recombinant TbHK1, G6PDH-coupled NADH A340;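 active = inhibition of 50% or more in the single-dose primary screen; inactive = inhibition below 50%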
# HSF1 inhib – HSF1 inhibition | AID 2098 | 300,000 compounds, 0.77% hits | activity change, negative = inhibition, % at 7.5 µM (by protocol) | NIH3T3-HGL HSE-luciferase, MG132-induced, luminescence 8 h; active compounds read low;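 active = more than half of replicate wells show activity change below -50%, luminescence cut by over half; inconclusive = some wells, but at most half, below -50%; inactive = no replicate well below -50%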;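 note: luciferase reports HSF-1 transcriptional activity via heat shock element; 0% = median of DMSO wells and -100% = zero luminescence signal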
# Active calls of the source: *; ? = inconclusive; . = no result given.
SMILES,Hsp70 act,HSF1 activator,HKDC1 inh,HSP90 refold inh,Tb hexokinase,HSF1 inhib
CCOC(=O)c1c(C)n(CCOc2ccccc2)c2ccc(O)cc12,.,69*,-3,9,.,28
Cc1ccccc1CN1C(=O)[C@H]2Cc3c([nH]c4ccccc34)C(C)(C)N2C1=O,.,-7,-1,.,.,-1
Cc1[nH]c2ccc(-c3nnc(SCC(=O)c4ccc(F)cc4)o3)cc2c1C,0,-64,1,0,-10,-60*
Fc1ccc(-c2nnc3ccc(N4CCc5ccccc5C4)nn23)cc1,0,80*,5,2,-8,64
O=C(CSc1nnc(CNc2ccc(Cl)cc2)n1Cc1ccccc1)NCc1ccco1,0,63*,5,4,-3,40
Cc1[nH]c2ccccc2c1CN1CCN(c2ccccn2)CC1,.,81*,-3,3,4,52
Nc1c(C(=O)c2ccccc2)sc2nsc(SCCN3CCCC3)c12,.,118*,6,-1,-8,92
COc1ccccc1NC(=O)CSc1c2c(nc3ccccc13)CCC2,0,9,-3,-2,21,13
O=C1C=C(c2cccc(Br)c2)C[C@@H](c2ccc3c(c2)OCO3)C1,.,.,0,.,.,.
c1ccc(-c2nnsc2-c2ccccc2)cc1,.,0,-9,4,.,-6
CCC1CCCCN1C(=O)COC(=O)c1cc2ccccc2cc1O (centres undefined),0,83*,-4,-2,2,46
c1ccc2sc(Sc3ncnc4sccc34)nc2c1,0,329*,3,-3,32,235
COCCCNc1nc2nonc2nc1N1CCN(Cc2cccc(C)c2)CC1,0,63*,0,1,-23,21
COc1cc(N)c2ncsc2c1,.,.,13,.,.,.
Cc1cc2oc(=O)cc(COC(=O)c3n[nH]c4ccccc34)c2cc1C,0,51*,-7,0,-5,26
COc1ccc([C@H]2CC(=O)C=C(c3cccc(C(C)C)c3)C2)cc1OC,.,.,1,.,.,.
Cn1c(SCc2ccc(C#N)cc2Cl)nc2ccccc21,0,93*,-4,5,9,74
COc1cccc(CNCc2cccc(OC)c2O)c1O,.,.,6,.,.,.
Cc1ccccc1-n1c(-c2ccc(Cl)cc2)cnc1SCC(=O)NC1CCS(=O)(=O)C1 (centres undefined),0,70*,-1,1,-6,14
O=C(CN1C(=O)NC2(CCCC2)C1=O)N1CCN(c2ccc(C(F)(F)F)cc2[N+](=O)[O-])CC1,.,.,-3,.,.,.
O=C(O)c1ccccc1C(=O)Nc1ccc(Br)c2cccnc12,0,51*,14,13,-10,36
O=C(COC(=O)c1ccccc1SCC(=O)N1CCCC1)NC1CCS(=O)(=O)C1 (centres undefined),.,-78,-5,.,.,-71*
COc1ccc(C(=O)/C=C/Nc2cc(C)on2)c(OC)c1,0,-66,-6,-3,-71,-58*
CCCCN(C(=O)c1ccc([N+](=O)[O-])s1)c1c(N)n(CCCC)c(=O)[nH]c1=O,.,-70,1,.,.,-62*
COc1ccc(C2=NOC(C(=O)N3CCCCCC3)C2)cc1OC (centres undefined),0,-83,-8,0,-5,-78*
SMILES,Hsp70 act,HSF1 activator,HKDC1 inh,HSP90 refold inh,Tb hexokinase,HSF1 inhib
CCc1ccc(N(CC(=O)NCc2ccco2)C(=O)CCC(=O)Nc2ccccn2)cc1,.,1,0,-2,.,-1
COc1ccc(CCNC(=O)CSc2nc3cc(Cl)ccc3o2)cc1OC,0,66*,-6,5,-9,25
COc1cc(OC)cc(C(=O)NNC(=O)CCNS(=O)(=O)c2ccc(Br)cc2)c1,.,.,-2,.,.,.
COCCNC(=O)CSc1c2c(nc3ccc(Cl)cc13)CCCC2,0,107*,-4,0,-17,51
COc1ccccc1NC(=O)CSc1n[nH]c(Cc2ccccc2)n1,.,3,7,-3,.,-1
COC(=O)Cn1c2ccc(OC)cc2c2nc(C)sc21,.,88*,-21,2,-9,33
c1ccc2[nH]c(CSc3nnc(-c4ccncc4)o3)nc2c1,0,-48,-6,-1,3,-46
CC(C)(C)C(=O)CN1C(=O)NC2(CCCc3ccccc32)C1=O (centres undefined),.,11,-3,1,.,-1
O=c1oc(-c2ccccc2)cc(Cl)c1Cl,.,455*,23,-1,.,309
Fc1ccc(/C=C2\CCCC3=C2Nc2ncnn2C3c2ccc(F)cc2)cc1 (centres undefined),0,98*,17,1,-6,66
COc1ccc(N/C=C2\C(=O)CCc3c2oc2cc(Cl)c(O)c(Cl)c32)cc1,.,62*,0,4,-79,41
C/C(CC(=O)Nc1ccc2c(c1)OCO2)=N\NC(=O)c1ccc(N)cc1,.,25,-1,-2,-4,6
CC(=O)NCCn1ccc2ccccc21,0,60*,-2,0,-5,22
COc1ccc(C(NC(=O)c2ccc(=O)[nH]c2)C(=O)Nc2ccc(C(C)C)cc2)cc1 (centres undefined),0,-72,-5,0,-6,-61*
COc1cc(NC(=O)c2cc(OC)c(OC)c(OC)c2)cc(-n2cnnn2)c1,.,-12,3,2,.,9
CCN(c1ccc(NS(=O)(=O)c2cc(Cl)ccc2Cl)cc1)C(C)C,0,-6,1,-1,5,-13
O=C(NC1CCSc2ccccc21)c1ccccc1F (centres undefined),.,22,0,-4,.,8
COc1cc(-c2nc3cnccn3c2Nc2ccccc2)ccc1O,0,56*,6,2,-24,24
O=C(Nc1ccccc1)SC1CCCCC1,.,.,0,.,.,.
O=C(O)CCCN1C(=O)/C(=C\C(Cl)=C\c2ccccc2)SC1=S,.,49,44*,2,.,45
N#CCc1nn(Cc2ccc(F)cc2)c(=O)c2ccccc12,.,14,2,2,.,0
Cc1ccc([N+](=O)[O-])cc1NC(=O)CSc1n[nH]c(-c2cccnc2)n1,.,-90,0,-1,.,-87*
COc1ccc(C(=O)Nc2ccc(NC(=O)c3ccccn3)cn2)cc1,.,27,3,-1,.,18
COc1ccc(C(=O)/C=C/c2ccc(N(C)C)cc2)c(OC)c1,.,22,0,3,-7,9
CCC(=O)OCCNc1cc(Sc2nc3ccccc3[nH]2)c2nonc2c1[N+](=O)[O-],0,.,8,1,-11,.
O=C(Nc1ccccc1OC(F)F)c1ccc(S(=O)(=O)N2CCOCC2)cc1,.,-1,-2,-3,.,0
Cc1ccc(N/C=C/C(=O)c2ccc(C)cc2)cc1,0,4,-5,4,-11,3
COc1ccc(CN2CCN(C(=O)CCC(=O)Nc3nnc(C4CCCCC4)s3)CC2)cc1F,.,6,-3,-1,.,-5
Cc1ccc(-c2nc(NCCN(C)C)c3ccccc3n2)cc1,.,26,-2,0,.,-5
S=C(N/N=C/c1ccco1)NC1CC2CCC1C2 (centres undefined),.,58*,-2,3,.,30

# Screens (PubChem)
